EBI2 block = EBI2 receptor antagonists, beta-arrestin recruitment, primary screen, cell-based, luminescence, 7a,25-OHC stimulation, uHTS; G-protein coupled receptor 183 (Homo sapiens), P32249; 7a,25-OHC stimulated; inhibition, % at 5 µM; 360,000 compounds, 0.81% hits; AID 651636, 2012; in the data active means inhibition above about 38%;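 further: enzyme fragment complementation signal reports receptor beta-arrestin coupling in cells; 0% = agonist plus DMSO wells and 100% = wells without agonist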
CXCR6 inh = CXCR6 receptor inhibitors, primary screen, cell-based, beta-arrestin, luminescence, CHO-K1 PathHunter, 1536-well; inhibition, % at 20 µM; 360,000 compounds, 0.36% hits; AID 602244, 2012; in the data active means inhibition above about 34%, passing the limit was not always enough;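 further: antagonist mode with CXCL16 agonist at 10 nM final; 0% = 10 nM CXCL16 with DMSO and 100% = unstimulated wells without agonist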
APJ agonist = agonists of human apelin receptor APJ, primary screen, CHO-K1 cells, PathHunter beta-arrestin, luminescence; activation, % at 20 µM; 0% DMSO wells, 100% apelin; AID 2520, 2010; 330,000 compounds, 0.11% hits;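 active means activation more than six SD over the plate average, tested at 20 µM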;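 further: 0% = DMSO alone and 100% = apelin-13 at 10 nM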
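Assay system: CHO-K1 APJ beta-arrestin complementation cell line / Compound: single test compound dose, 20 µM final, 1% DMSO / Times: overnight seeding, 90 min compound at 25 °C, 1 h detection / Technique: beta-gal luminescence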
CCR6 antag = CCR6 receptor antagonists, primary screen, cell-based, CHO-K1, luminescence, beta-arrestin, uHTS; CHO-K1 CCR6 PathHunter beta-arrestin, CCL20-stimulated; inhibition, % at 20 µM; 340,000 compounds, 0.49% hits;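 active means compounds whose inhibition of the agonist-driven luminescence signal at 20 µM reaches about 50%, limit read from the data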;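 further: cells stimulated with CCL20 at 14 nM final; plate controls were DMSO with CCL20 for no effect and DMSO without agonist for full effect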
Target sequence (P51684 whole entry, looked up): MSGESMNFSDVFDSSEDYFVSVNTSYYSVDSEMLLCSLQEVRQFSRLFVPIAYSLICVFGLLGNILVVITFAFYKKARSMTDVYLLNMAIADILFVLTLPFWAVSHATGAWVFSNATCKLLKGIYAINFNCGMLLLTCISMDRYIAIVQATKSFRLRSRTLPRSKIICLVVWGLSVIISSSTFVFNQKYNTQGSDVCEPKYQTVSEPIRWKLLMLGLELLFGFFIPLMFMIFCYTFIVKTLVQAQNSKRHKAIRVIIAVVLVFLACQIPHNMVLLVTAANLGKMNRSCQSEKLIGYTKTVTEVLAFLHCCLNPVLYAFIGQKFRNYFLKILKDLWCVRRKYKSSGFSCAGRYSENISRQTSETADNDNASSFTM
APJ antagonist = antagonists of human apelin receptor APJ, primary screen, CHO-K1 cells, beta-arrestin complementation, luminescence; AID 2521, 2010; inhibition, % at 20 µM; P35414; 330,000 compounds, 0.32% hits;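 active means inhibition above about 40% at 20 µM, limit read from the data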;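 further: cells challenged with 10 nM apelin-13 agonist together with compound; plate controls were apelin-13 plus DMSO wells for no effect and DMSO wells lacking apelin-13 for full effect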
APJ antag conf = APJ antagonists blocking beta-arrestin recruitment, confirmation, cell-based, luminescence, single concentration, uHTS hits; antagonist mode; shares compounds with APJ antagonist; 950 compounds, 66% hits; inhibition, % at 20 µM; AID 2766, 2010; in the data active means inhibition above about 50%
Starred values were filed as active, the others as inactive. A selection: hits, their analogues and other compounds. The true share with any hit is near 1.5%.

What do the screens show for `CC(C)Oc1cccc(C(=O)NC(=S)Nc2cccnc2)c1`?
EBI2 block: -1; CXCR6 inh: 21; APJ agonist: -5; CCR6 antag: 38; APJ antagonist: 42*; APJ antag conf: 50*

Results for COc1cc(/C=C2\SC(=O)N(c3cccc(Cl)c3)C2=O)cc([N+](=O)[O-])c1O ?
EBI2 block: 18; CXCR6 inh: 35; APJ agonist: -9; CCR6 antag: 68*; APJ antagonist: 48*; APJ antag conf: 59*

Results for CCCOc1cccc(C2C(C(=O)c3cc4ccccc4o3)=C(O)C(=O)N2c2cc(C)on2)c1 (stereo not drawn) ?
EBI2 block: -2; CXCR6 inh: -2; APJ agonist: -4; CCR6 antag: 5; APJ antagonist: 47*; APJ antag conf: 35

How did O=C(NNc1ccc(Cl)cc1)c1sccc1Cl do in these assays?
EBI2 block: 21; CXCR6 inh: 8; APJ agonist: -6; CCR6 antag: 27; APJ antagonist: 62*; APJ antag conf: 98*

Results for Cc1cc(Br)cn2c(Cc3ccsc3)c(-c3ccc(Cl)cc3)nc12 ?
EBI2 block: -1; CXCR6 inh: -2

How did Cc1ccc(S(=O)(=O)N2C3CCCCC3O[C@H]2CC(=O)c2cccc3ccccc23)cc1 (stereo partly drawn) do in these assays?
EBI2 block: 26

How did Cc1ccc(O)c(-c2cc(C(=O)NCc3ccc4c(c3)OCO4)[nH]n2)c1 do in these assays?
EBI2 block: 8; CXCR6 inh: -5; APJ agonist: -4; CCR6 antag: 11; APJ antagonist: 45*; APJ antag conf: -3

How did O=C(Nc1ccc2c(c1)OCO2)c1cc(C2CCCN(C(=O)C3CCCCC3)C2)on1 (stereo not drawn) do in these assays?
EBI2 block: -1; CXCR6 inh: -2

How did COc1ccc(S(=O)(=O)NC(C)C(=O)Nc2ccc3c(c2)OCCO3)cc1OC (stereo not drawn) do in these assays?
EBI2 block: -9; CXCR6 inh: -12; APJ agonist: -4; CCR6 antag: 5; APJ antagonist: 47*; APJ antag conf: 25

How did COc1cc(NS(=O)(=O)c2ccc(NC(=S)Nc3ccccc3)cc2)nc(OC)n1 do in these assays?
EBI2 block: -2; CXCR6 inh: -7; APJ agonist: 9; CCR6 antag: -2; APJ antagonist: 6

What do the screens show for `CN(Cc1ccccc1C#N)S(=O)(=O)c1cccs1`?
EBI2 block: 3; CXCR6 inh: -2; APJ agonist: -2; CCR6 antag: 12; APJ antagonist: 5

Results for CC(Sc1nnc(C(C)Oc2ccc(F)cc2)o1)C(=O)NCc1ccc2c(c1)OCO2 (stereo not drawn) ?
EBI2 block: 3; CXCR6 inh: 10

What do the screens show for `NC(Cc1ccc(F)cc1)c1csc(Nc2ccc(C(=O)c3ccccc3)cc2)n1` (stereo not drawn)?
EBI2 block: 0; CXCR6 inh: -22

Results for C=CCn1c(=O)/c(=C2/Sc3cc(OC)ccc3N2C)s/c1=C1\C(=O)N(CC)C(=S)N1C ?
APJ agonist: -9; APJ antagonist: 50*; APJ antag conf: 76*

How did Oc1ccc(N=Nc2ccccc2C(F)(F)F)c2cccnc12 do in these assays?
EBI2 block: 15; CXCR6 inh: 22; APJ agonist: -11; CCR6 antag: 58*; APJ antagonist: 49*; APJ antag conf: 103*

How did COc1ccc(-c2cc3c(nn2)-c2ccccc2C3=O)cc1 do in these assays?
EBI2 block: 51*; CXCR6 inh: 19; APJ agonist: -10; CCR6 antag: 17; APJ antagonist: 40*; APJ antag conf: 143*

Results for COc1ccc(-n2c(O)c(/C=N/NS(=O)(=O)c3ccc(C)cc3)c3ccccc3c2=O)cc1OC ?
EBI2 block: -8; CXCR6 inh: -4; APJ agonist: 0; CCR6 antag: 16; APJ antagonist: -16

How did CN(C(=O)CN(C)S(=O)(=O)c1ccc(F)cc1)c1c(N)n(Cc2ccccc2)c(=O)[nH]c1=O do in these assays?
EBI2 block: 2; CXCR6 inh: 4; APJ agonist: -2; CCR6 antag: 6; APJ antagonist: 10

What do the screens show for `COc1ncnc2c1ncn2CCCN(C)Cc1ccco1`?
EBI2 block: -1; CXCR6 inh: 2

How did CC(C)(C)OC(=O)NCCc1onc(-c2cccc([N+](=O)[O-])c2)c1C(=O)O do in these assays?
EBI2 block: -7; CXCR6 inh: -2

Results for O=C(Cn1nnc2ccccc21)OCC(=O)c1ccc(Cl)c(Cl)c1 ?
EBI2 block: 13; CXCR6 inh: 25; APJ agonist: -9; CCR6 antag: 73*; APJ antagonist: 91*; APJ antag conf: 111*

Results for CC(C)Oc1cc(F)ccc1-c1cc(C(=O)NCCc2ccncc2)[nH]n1 ?
EBI2 block: 0; CXCR6 inh: 0

What do the screens show for `c1cncc(-c2nc(-c3ccco3)cs2)c1`?
EBI2 block: 1; CXCR6 inh: 19; APJ agonist: -6; CCR6 antag: 28; APJ antagonist: 47*; APJ antag conf: 18

What do the screens show for `COc1cc(OC)cc(C2=Cc3ccccc3C(CC(=O)c3ccco3)N2c2ccc(-c3cccnc3)cc2)c1` (stereo not drawn)?
EBI2 block: 0; CXCR6 inh: 3

What do the screens show for `O=C1NN(c2cccc(Br)c2)C(=O)/C1=C/c1ccc(-c2cc([N+](=O)[O-])ccc2O)o1`?
EBI2 block: 12; CXCR6 inh: 62*; APJ agonist: -8; CCR6 antag: 86*; APJ antagonist: 61*; APJ antag conf: 98*

How did Cn1c(=O)cc(SCC(=O)Nc2ccc3c(c2)OCO3)c2ccccc21 do in these assays?
EBI2 block: -3; CXCR6 inh: -6; APJ agonist: 6; CCR6 antag: 12; APJ antagonist: 45*; APJ antag conf: -26

How did COc1ccccc1CNC(=O)[C@@H](NC(=O)C1CCN(C(=O)[C@@H]2CCCN2C(=O)OC(C)(C)C)CC1)C(C)C do in these assays?
EBI2 block: 5; CXCR6 inh: -1; APJ agonist: -3; CCR6 antag: 3; APJ antagonist: -3

What do the screens show for `CCCCCOC(=O)c1c(N)n(CCOC)c2nc3ccccc3nc12`?
EBI2 block: 11; CXCR6 inh: 8; APJ agonist: -11; CCR6 antag: 9; APJ antagonist: 43*; APJ antag conf: -3

How did Cc1ccc(S(=O)(=O)N2CCOCC2)cc1NC(=O)c1ccc(F)cc1F do in these assays?
EBI2 block: -8; CXCR6 inh: -4; APJ agonist: -2; CCR6 antag: 9; APJ antagonist: 4

What do the screens show for `CCc1ccc(C2CC3C(CN2S(=O)(=O)c2ccc(C)cc2)C(=O)CC(c2ccc(CC)cc2)N3S(=O)(=O)c2ccc(C)cc2)cc1` (stereo not drawn)?
EBI2 block: 6

From PubChem
